Data published in the M2OR odorant receptor database.

Tests used:
Details in all cases: stereoisomer not certain
UniProt Q8VGC6 = target: T1, UniProt Q8VGC6
T1 sequence (whole entry): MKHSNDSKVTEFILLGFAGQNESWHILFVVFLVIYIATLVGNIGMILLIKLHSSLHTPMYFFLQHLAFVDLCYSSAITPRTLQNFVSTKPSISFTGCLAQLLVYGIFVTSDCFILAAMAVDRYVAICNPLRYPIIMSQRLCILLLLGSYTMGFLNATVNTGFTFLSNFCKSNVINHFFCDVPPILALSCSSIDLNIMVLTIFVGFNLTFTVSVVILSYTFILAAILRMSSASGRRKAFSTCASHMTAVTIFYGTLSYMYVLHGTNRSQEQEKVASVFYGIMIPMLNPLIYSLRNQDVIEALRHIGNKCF
Summary of the method: (§1)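 Each entry records the cell line, G-protein, co-transfected protein and tags used. Methods varied with the source, often transient luciferase assays in mammalian cell lines. A receptor–molecule pair is called responsive (active) if the original authors judged its signal statistically different from baseline and non-responsive (inactive) otherwise.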

UniProt Q8VGD7 = target: T2, UniProt Q8VGD7
T2 sequence (whole entry): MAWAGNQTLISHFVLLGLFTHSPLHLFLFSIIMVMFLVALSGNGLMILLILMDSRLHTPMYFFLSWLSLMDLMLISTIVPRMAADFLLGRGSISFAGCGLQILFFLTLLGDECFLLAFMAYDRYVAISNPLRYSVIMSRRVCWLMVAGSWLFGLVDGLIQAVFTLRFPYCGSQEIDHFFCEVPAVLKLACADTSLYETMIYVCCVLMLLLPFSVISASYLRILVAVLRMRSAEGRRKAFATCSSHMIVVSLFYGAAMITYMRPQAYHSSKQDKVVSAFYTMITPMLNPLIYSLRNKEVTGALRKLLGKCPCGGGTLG
Summary of the method: as §1

UniProt Q8VGH1 = target: T3, UniProt Q8VGH1
T3 sequence (whole entry): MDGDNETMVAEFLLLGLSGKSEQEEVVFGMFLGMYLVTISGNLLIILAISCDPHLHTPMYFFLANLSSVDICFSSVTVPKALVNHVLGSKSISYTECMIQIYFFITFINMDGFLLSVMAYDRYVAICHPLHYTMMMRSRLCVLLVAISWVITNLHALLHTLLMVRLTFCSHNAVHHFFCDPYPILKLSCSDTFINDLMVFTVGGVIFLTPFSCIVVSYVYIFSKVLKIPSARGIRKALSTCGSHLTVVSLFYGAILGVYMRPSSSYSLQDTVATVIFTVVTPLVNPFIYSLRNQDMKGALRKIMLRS
Summary of the method: as §1

UniProt Q8VGJ1 = target: T4, UniProt Q8VGJ1
T4 sequence (whole entry): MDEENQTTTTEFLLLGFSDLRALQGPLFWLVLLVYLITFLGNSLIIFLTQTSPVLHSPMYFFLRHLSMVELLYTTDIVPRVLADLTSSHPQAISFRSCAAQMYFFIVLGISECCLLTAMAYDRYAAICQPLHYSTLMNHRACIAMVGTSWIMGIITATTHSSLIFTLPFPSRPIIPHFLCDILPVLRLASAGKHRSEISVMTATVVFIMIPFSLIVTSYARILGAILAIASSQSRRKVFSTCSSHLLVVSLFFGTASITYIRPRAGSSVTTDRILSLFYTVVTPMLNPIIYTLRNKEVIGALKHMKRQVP
Summary of the method: as §1

UniProt Q8VGJ3 = target: T5, UniProt Q8VGJ3
T5 sequence (whole entry): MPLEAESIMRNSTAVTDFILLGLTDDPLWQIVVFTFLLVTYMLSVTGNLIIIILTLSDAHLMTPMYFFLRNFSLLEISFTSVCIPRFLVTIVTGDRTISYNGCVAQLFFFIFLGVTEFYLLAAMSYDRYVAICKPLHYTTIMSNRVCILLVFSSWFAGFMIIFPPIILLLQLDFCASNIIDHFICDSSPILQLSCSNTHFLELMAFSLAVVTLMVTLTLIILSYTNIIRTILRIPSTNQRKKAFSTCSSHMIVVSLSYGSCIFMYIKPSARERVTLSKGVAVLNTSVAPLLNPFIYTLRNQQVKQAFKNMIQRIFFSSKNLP
Summary of the method: as §1

UniProt Q8VGJ5 = target: T6, UniProt Q8VGJ5
T6 sequence (whole entry): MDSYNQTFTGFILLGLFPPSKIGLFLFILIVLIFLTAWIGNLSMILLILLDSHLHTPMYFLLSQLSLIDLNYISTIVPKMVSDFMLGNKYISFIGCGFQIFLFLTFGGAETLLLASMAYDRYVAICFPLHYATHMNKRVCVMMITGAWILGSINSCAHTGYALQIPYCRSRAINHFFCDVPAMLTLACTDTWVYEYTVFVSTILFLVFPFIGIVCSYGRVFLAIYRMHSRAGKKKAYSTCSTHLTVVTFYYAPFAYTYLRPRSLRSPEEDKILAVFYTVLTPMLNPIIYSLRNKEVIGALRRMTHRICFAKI
Summary of the method: as §1

UniProt Q8VGL0 = target: T7, UniProt Q8VGL0
T7 sequence (whole entry): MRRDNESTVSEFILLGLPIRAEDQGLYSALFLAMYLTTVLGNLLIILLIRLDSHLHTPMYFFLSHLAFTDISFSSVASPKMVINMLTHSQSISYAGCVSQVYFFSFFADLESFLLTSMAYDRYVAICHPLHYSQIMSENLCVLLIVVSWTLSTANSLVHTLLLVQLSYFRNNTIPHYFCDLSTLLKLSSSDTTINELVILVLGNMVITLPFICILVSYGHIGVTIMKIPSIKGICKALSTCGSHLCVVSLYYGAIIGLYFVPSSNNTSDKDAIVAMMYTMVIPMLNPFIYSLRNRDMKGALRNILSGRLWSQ
Summary of the method: as §1

UniProt Q8VGL7 = target: T8, UniProt Q8VGL7
T8 sequence (whole entry): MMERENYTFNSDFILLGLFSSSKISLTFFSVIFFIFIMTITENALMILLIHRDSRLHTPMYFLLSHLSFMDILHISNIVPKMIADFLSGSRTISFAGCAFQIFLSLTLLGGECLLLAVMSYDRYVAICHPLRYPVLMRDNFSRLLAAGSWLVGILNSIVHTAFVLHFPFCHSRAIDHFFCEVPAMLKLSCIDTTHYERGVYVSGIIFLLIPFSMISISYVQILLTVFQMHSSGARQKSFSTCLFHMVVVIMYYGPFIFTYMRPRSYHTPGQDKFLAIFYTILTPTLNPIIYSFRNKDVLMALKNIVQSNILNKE
Summary of the method: as §1

UniProt Q8VGM2 = target: T9, UniProt Q8VGM2
T9 sequence (whole entry): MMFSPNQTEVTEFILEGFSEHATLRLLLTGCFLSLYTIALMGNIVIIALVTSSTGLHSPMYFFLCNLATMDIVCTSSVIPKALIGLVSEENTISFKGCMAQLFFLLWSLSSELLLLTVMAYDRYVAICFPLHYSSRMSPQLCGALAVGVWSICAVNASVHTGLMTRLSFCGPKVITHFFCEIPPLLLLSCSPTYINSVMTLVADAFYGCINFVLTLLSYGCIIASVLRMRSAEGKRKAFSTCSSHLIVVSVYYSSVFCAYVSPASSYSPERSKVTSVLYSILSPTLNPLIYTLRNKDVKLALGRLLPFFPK
Summary of the method: as §1

UniProt Q8VGP6 = target: T10, UniProt Q8VGP6
T10 sequence (whole entry): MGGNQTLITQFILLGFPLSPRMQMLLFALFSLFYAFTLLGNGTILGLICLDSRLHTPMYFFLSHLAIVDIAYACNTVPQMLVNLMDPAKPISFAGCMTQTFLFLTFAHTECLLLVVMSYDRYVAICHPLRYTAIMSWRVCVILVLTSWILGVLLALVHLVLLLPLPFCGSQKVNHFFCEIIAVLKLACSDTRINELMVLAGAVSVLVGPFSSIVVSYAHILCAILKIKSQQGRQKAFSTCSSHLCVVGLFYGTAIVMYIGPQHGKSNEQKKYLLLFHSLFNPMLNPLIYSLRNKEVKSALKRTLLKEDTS
Summary of the method: as §1

UniProt Q8VGQ3 = target: T11, UniProt Q8VGQ3
T11 sequence (whole entry): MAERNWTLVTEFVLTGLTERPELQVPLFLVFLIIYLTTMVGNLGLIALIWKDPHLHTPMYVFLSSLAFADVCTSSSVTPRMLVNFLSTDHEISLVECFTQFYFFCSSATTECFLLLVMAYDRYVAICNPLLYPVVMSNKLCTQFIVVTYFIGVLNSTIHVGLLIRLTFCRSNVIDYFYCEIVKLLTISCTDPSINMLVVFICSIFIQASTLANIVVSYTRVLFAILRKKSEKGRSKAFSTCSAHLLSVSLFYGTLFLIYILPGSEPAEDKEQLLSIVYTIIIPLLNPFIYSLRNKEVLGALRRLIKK
Summary of the method: as §1

UniProt Q8VGT4 = target: T12, UniProt Q8VGT4
T12 sequence (whole entry): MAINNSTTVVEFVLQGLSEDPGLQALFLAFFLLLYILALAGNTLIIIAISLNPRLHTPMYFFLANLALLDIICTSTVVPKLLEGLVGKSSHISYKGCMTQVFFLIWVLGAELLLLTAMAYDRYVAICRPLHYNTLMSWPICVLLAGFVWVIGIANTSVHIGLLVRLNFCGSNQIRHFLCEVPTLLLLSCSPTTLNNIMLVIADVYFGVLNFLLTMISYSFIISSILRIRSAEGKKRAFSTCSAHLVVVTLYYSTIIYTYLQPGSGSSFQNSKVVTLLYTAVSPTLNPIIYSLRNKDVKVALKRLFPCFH
Summary of the method: as §1

UniProt Q8VGU3 = target: T13, UniProt Q8VGU3
T13 sequence (whole entry): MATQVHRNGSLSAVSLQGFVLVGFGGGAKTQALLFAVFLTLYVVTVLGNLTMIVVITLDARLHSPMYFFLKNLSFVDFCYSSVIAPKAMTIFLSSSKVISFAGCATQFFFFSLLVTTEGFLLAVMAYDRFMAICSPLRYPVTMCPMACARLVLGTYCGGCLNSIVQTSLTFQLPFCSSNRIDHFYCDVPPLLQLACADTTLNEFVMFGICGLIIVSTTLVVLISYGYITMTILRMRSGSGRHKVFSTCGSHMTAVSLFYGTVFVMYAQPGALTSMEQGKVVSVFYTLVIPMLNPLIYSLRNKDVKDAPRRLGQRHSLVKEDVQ
Summary of the method: as §1

UniProt Q8VGV1 = target: T14, UniProt Q8VGV1
T14 sequence (whole entry): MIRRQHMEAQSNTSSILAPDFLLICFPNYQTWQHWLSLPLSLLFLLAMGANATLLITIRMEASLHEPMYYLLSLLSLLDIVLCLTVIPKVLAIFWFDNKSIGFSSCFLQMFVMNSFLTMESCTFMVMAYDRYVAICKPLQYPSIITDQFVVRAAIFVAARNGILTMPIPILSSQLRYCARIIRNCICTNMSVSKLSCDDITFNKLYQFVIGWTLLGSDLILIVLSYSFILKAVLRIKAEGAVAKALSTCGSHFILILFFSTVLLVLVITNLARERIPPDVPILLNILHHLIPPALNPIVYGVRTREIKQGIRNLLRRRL
Summary of the method: as §1

UniProt Q8VGV7 = target: T15, UniProt Q8VGV7
T15 sequence (whole entry): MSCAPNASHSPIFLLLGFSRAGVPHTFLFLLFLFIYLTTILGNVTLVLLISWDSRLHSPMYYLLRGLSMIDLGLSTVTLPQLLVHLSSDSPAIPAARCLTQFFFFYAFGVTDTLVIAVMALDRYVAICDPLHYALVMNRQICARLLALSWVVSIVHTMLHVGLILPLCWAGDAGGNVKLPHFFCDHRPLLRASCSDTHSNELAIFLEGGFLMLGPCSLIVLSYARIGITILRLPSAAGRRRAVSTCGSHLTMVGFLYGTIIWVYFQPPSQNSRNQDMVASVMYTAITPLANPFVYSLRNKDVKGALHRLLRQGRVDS
Summary of the method: as §1

UniProt Q8VGX3 = target: T16, UniProt Q8VGX3
T16 sequence (whole entry): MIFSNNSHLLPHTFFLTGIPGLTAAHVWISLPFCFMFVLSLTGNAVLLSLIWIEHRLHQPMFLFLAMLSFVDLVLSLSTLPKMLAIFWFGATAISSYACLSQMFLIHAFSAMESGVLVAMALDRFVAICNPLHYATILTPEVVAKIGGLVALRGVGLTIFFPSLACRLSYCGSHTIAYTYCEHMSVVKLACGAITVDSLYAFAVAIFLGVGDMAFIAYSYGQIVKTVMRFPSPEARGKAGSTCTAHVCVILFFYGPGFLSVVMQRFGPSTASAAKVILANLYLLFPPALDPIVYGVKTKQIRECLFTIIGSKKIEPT
Summary of the method: as §1

UniProt Q8VGX5 = target: T17, UniProt Q8VGX5
T17 sequence (whole entry): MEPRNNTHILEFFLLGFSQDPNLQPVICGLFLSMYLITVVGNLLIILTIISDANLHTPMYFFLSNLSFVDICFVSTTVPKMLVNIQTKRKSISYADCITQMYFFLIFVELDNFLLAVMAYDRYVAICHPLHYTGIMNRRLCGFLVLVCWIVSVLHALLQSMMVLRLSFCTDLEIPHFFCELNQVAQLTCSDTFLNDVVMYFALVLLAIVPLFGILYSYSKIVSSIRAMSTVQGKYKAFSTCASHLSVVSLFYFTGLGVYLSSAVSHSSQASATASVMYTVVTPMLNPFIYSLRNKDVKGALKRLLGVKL
Summary of the method: as §1

Measured: odorant receptor agonist call

CC(C)=CCCC(C)CCO (configuration not stated)
inactive: UniProt Q8VGD7 | UniProt Q8VGH1 | UniProt Q8VGJ1 | UniProt Q8VGJ3 | UniProt Q8VGJ5 | UniProt Q8VGL7 | UniProt Q8VGM2 | UniProt Q8VGP6 | UniProt Q8VGQ3 | UniProt Q8VGT4 | UniProt Q8VGU3 | UniProt Q8VGV1 | UniProt Q8VGV7 | UniProt Q8VGX3 | UniProt Q8VGX5
active: UniProt Q8VGC6 | UniProt Q8VGL0
